According to ChEMBL document CHEMBL1145301, “Synthesis and study of anti-inflammatory activity of some novel cyclophane amides” (2006):

Legend:
Type in all cases: functional, Erythrocyte
[1] = Antiinflammatory activity assessed as prevention of hypotonicity-induced lysis of human RBC at 10 ug/ml
Method in brief: (§1)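 Human blood spun at 1500 rpm; packed cells washed in isotonic NaCl (0.85%, pH 7.2) and resuspended 10% v/v. Mixture: compound, 1 ml phosphate buffer (0.15 M, pH 7.4), 2 ml hypotonic NaCl (0.36%), 0.5 ml cell suspension; control used distilled water instead of hypotonic saline. Incubated 37 °C, 30 min, centrifuged; supernatant hemoglobin read at 500 nm.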

[2] = Antiinflammatory activity assessed as prevention of hypotonicity-induced lysis of human RBC at 50 ug/ml; method in brief: as §1
[3] = Antiinflammatory activity assessed as prevention of hypotonicity-induced lysis of human RBC at 100 ug/ml; method in brief: as §1
[4] = Antiinflammatory activity assessed as prevention of hypotonicity-induced lysis of human RBC at 200 ug/ml; method in brief: as §1

Cc1cc2c(cc1C)COc1ccccc1C(=O)N(c1ccccc1)CCNC(=O)COc1ccccc1OCC(=O)NCCN(c1ccccc1)C(=O)c1ccccc1OC2
Activity [1]: 38.84% | Activity [2]: 41.72% | Activity [3]: 45.25% | Activity [4]: 47.97%

Cc1cc2c(cc1C)COc1ccccc1C(=O)Nc1ccccc1SCc1ccc(cc1)-c1cccc(c1)-c1ccc(cc1)CSc1ccccc1NC(=O)c1ccccc1OC2
Activity [1]: 48.27% | Activity [2]: 49.37% | Activity [3]: 51.42% | Activity [4]: 54.14%

Cc1cc2c(cc1C)COc1ccccc1C(=O)Nc1ccccc1SCCOc1ccc(cc1)NC(=O)c1ccccc1OC2
Activity [1]: 44.28% | Activity [2]: 45.63% | Activity [3]: 50.25% | Activity [4]: 51.27%

Cc1cc2c(cc1C)COc1ccccc1C(=O)Nc1ccccc1SCc1ccc(cc1)-c1ccc(cc1)CSc1ccccc1NC(=O)c1ccccc1OC2
Activity [1]: 65.17% | Activity [2]: 82.43% | Activity [3]: 89.67% | Activity [4]: 91%

Cc1cc2c(cc1C)COc1ccccc1C(=O)Nc1ccccc1SCc1ccc(cc1)NC(=O)c1ccccc1OC2
Activity [1]: 50.31% | Activity [2]: 52.27% | Activity [3]: 56.04% | Activity [4]: 60.86%

O=C1CSc2ccccc2NC(=O)c2ccccc2OCc2ccccc2COc2ccccc2C(=O)Nc2ccccc2SCC(=O)Nc2ccccc2N1
Activity [1]: 40.53% | Activity [2]: 42.6% | Activity [3]: 48.72% | Activity [4]: 49.65%

C[C@]12C=CC(=O)C=C1CC[C@@H]1[C@@H]2[C@@H](O)C[C@@]2(C)[C@H]1CC[C@]2(O)C(=O)CO [PREDNISOLONE]
Activity [2]: 59.34% | Activity [3]: 86.37%
